From PubChem BioAssay
PKD1 inh: PKD1 (human) kinase inhibition. inhibition, % (concentration not given with the values). PKD1 kinase fluorescence polarization assay. 200,000 tested, 0.056% active. Q15139; in the data active = inhibition above about 50%
ROMK primary: modulators of human ROMK potassium channel; P48048; Tet-inducible ROMK, thallium flux fluorescence; actives lie on both sides; B-score at 10 µM; 130,000 tested, 2% active; AID 1918;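 active = signal ratio slope over the read window, or its plate-corrected B-score, at least 3 SD from the plate mean, either direction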;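 also: B-score of the F/F0 ratio slope over 7 to 12 s after thallium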
Target sequence (P48048 whole entry, looked up): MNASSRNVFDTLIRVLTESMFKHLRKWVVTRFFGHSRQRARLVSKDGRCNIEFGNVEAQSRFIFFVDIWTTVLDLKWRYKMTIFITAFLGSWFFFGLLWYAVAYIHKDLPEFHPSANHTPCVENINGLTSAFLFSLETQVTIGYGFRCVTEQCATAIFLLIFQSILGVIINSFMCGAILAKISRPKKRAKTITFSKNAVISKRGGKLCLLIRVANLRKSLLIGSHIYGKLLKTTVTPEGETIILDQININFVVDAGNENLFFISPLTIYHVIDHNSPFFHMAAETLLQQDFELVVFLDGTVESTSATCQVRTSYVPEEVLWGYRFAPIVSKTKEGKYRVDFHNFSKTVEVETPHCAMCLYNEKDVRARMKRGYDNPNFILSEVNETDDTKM
Cl transport mod: modulates chloride dependent transport by human KCC2 | KCC2 cells, thallium flux FluoZin-2 fluorescence | B-score of Tl+ flux slope (higher = more flux/activation; lower = inhibition) at 10 µM | 190,000 tested, 2.2% active;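 active = thallium flux slope and its plate-corrected score both differing from the plate sample mean at a set confidence after two filtering rounds, in either direction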;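 also: slope of fluorescence scaled to starting intensity during 10 to 20 s after thallium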
Rad51 HR inh: blocks human Rad51 in homologous recombination; hRad51 DNA strand exchange, fluorescence dequenching; inhibition, % at 10 µM; 200,000 tested, 0.085% active; AID 1385;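 active = inhibition above 40% at the single screening dose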;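 also: 0% = DMSO control wells and 100% = blanks with heterologous ssDNA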
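System: hRad51 filaments on single-stranded DNA; reagent: Fluorescein- and BHQ1-tagged 47-mer duplex; compound dosing: one concentration, 10 µM final; timing: filaments 15 min 37 °C, then compound 30 min; measured by: fluorescein emission 520 nm, excitation 485 nm; benchmarks: per-plate controls and blanks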
Starred values were filed as active, the others as inactive; i = inactive; · = not tested or not shown. Hits are enriched below; roughly 3% of the tested compounds scored in any of these assays.

SMILES	PKD1 inh	ROMK primary	Cl transport mod	Rad51 HR inh
Cn1cc(C(=O)c2ccc(Cl)cc2Cl)cc1C(=O)N/N=C(\N)COc1cccc(C(F)(F)F)c1	-3.0	-0.566	0.324	-8.3
COc1ccc(-n2c(=S)[nH]c3sc4c(c3c2=O)CCN(C)C4)cc1	·	0.437	0.168	-5.0
CCOC(=O)/C(C#N)=C/c1ccc(OC)c(OC)c1	-1.5	0.128	-0.586	4.1
C#Cc1ccc([C@@H]2C=C(C(=O)N3CCN(Cc4ccccc4)CC3)O[C@H](OCC)[C@H]2CCCO)cc1	-7.9	·	-3.78*	4.8
CON/C=N/C(=S)Nc1ncc(C(F)(F)F)cc1Cl	-9.5	5.37*	74.6*	8.1
CCOC(=O)c1cnn(-c2sc(C(=O)OCC)c(C)c2C(=O)OCC)c1N	1.7	·	43.2*	-3.5
CC(C)c1ccc(/C=C(\NC(=O)c2ccccc2)C(=O)NCCCN2CCOCC2)cc1	·	-0.745	-0.544	12.7
COc1ccc(S(=O)(=O)Nc2ccccc2C(F)(F)F)cc1	-2.5	-0.439	0.439	-3.1
Cc1cc(C)c2c(N)c3cccc(C)c3nc2n1	-10.1	·	0.179	-31.5
Cc1nnc(SCC(=O)Nc2c(C)n(C)n(-c3ccccc3)c2=O)n1Cc1ccccc1	0.1	0.745	0.189	14.8
Cc1cccc(N=Nc2cnc(N)s2)c1	·	0.779	-2.59	17.2
COc1ccc(Cc2noc(CN3CCCC(OCc4ccccn4)C3)n2)cc1OC (stereo not drawn)	-9.3	2.03	0.279	-7.1
CC(C)(C)C(=O)NC(=S)NNC(=O)c1sc2ccccc2c1Cl	-4.0	7.29*	48*	·
CCc1ccc(NC(=O)C(=O)NCCOc2ccccc2Cl)cc1	2.1	-0.358	-0.129	0.4
CCc1ccc2c(c1)c(N=NC1=NC(=O)CS1)c(O)n2C	-3.4	·	9.41*	·
FC(F)(F)c1nnc2ccc(N3CCCC3)nn12	-1.3	1.05	-0.193	56.7*
CCOc1ccccc1OCCCOc1ccc(C)cc1Br	5.7	-0.434	-0.133	·
O=C1O/C(=C/c2ccccc2)c2ccccc21	2.9	0.313	-0.0614	5.4
Cc1ccc(C(=O)NC(=S)Nc2ccccc2C(F)(F)F)cc1C	-23.8	·	·	0.6
Cc1cc2nc(CCN(C(=S)NCC(C)C)C3CCCC3)[nH]c2cc1C	4.4	·	-5.63*	·
O=C1C(=O)N(CC2CCCO2)C(c2ccccc2[N+](=O)[O-])/C1=C(/O)c1ccccc1 (stereo not drawn)	5.3	-0.0453	0.0473	3.9
S=C(Nc1ccc(Br)cc1Cl)Nn1cnnc1	-2.6	0.625	0.495	·
Cc1ccc(S(=O)(=O)N2CCN(C(=O)CCC(=O)NCc3ccc(F)cc3)CC2)cc1	0.4	0.0575	1.19	4.2
CCOC(=O)N1CCN(C(=O)CSCC(=O)N=c2sc3ccccc3n2C)CC1	-3.9	0.596	·	104.8*
Cc1ccc(NC(=S)NNc2ncc(C(F)(F)F)cc2Cl)c(C)c1	-6.8	-1.38	4.26*	1.0
SMILES	PKD1 inh	ROMK primary	Cl transport mod	Rad51 HR inh
O=C(O)CCC(=O)Nc1ccc(Sc2ccc([N+](=O)[O-])cc2)cc1	-5.4	0.196	-0.292	3.0
CC1(C)Oc2ccc3ccc(=O)oc3c2-c2cn[nH]c21	89.9*	·	-0.836	0.6
CCOC(=O)C1(Cc2ccc(Cl)cc2)CCN(C(=O)c2cc(C)nc(C)n2)CC1	-8.5	·	·	·
c1ccc(CN2CCN(c3ncnc4c3[nH]c3ccccc34)CC2)cc1	-14.2	-3.71*	-5.74*	-8.9
O=C1CCC(=O)N1c1nc2n(n1)C(c1ccccc1)C=C(c1ccc(Br)cc1)N2 (stereo not drawn)	4.0	-3.96*	·	-3.7
CC(=O)n1cc([C@H]2C=C(C(=O)Nc3ccccc3)O[C@@H](OCCCCO)C2)c2ccccc21	0.7	·	-5.05*	8.6
Oc1[nH]c2c(Cl)cc(Cl)cc2c1N=NC(=S)NCC1CCCO1 (stereo not drawn)	2.0	·	55.5*	5.0
Cc1ccc(C(=O)NC(=S)NCC(=O)c2ccccc2)cc1	4.0	·	·	0.9
O=C(NC(=S)Nc1nc2c(s1)CCCC2)c1ccccc1	0.8	·	11.4*	·
CC(C)CN1C(=O)/C(=C/c2cccs2)NC1=S	-2.6	·	39.7*	6.2
CCOC(=O)Cc1csc(NC(=S)NC(=O)c2ccccc2C)n1	-12.0	·	29*	-7.9
CCC(CC)c1nnc(NC(=O)c2ccc3ccccc3n2)s1	-4.9	·	15.7*	1.2
CCCCCCNC1=NCCS1	-4.7	-0.00537	0.203	1.3
CCn1c(SCC(=O)N2CCCc3ccccc32)nc2cccnc21	-8.3	3.09*	0.211	5.0
CCN(CC)CCCN(C(=O)Cn1nnc(-c2ccc(OC)c(OC)c2)n1)C(C(=O)NC(C)(C)C)c1ccc(F)cc1 (stereo not drawn)	-11.2	-0.242	-0.144	-10.8
S=c1nc(-c2ccccc2)n(Cc2ccco2)c2c1CCCC2	0.6	·	15.2*	-12.7
CC(=O)n1cc([C@H]2C=C(C(=O)NCc3ccccc3)O[C@@H](OCc3ccc(CO)cc3)C2)c2ccccc21	-3.6	·	-2.82*	-5.2
O=C(CSc1nc(CCC2CCCC2)nc2ccccc12)NCc1ccc2c(c1)OCO2	-11.3	1.02	21.3*	1.7
CCN(CC)C(=S)NC(=O)c1ccc(OC)c(Br)c1	1.1	4.59*	96.2*	13.1
O=C(CCc1ccccc1)NNC(=S)NC(=O)c1ccc(Cl)cc1	-5.1	1.9	68.3*	·
O=C(NC(=S)NCCc1ccccn1)c1ccco1	-0.7	-0.221	1.52	-2.5
Cc1cc2c(cc1C)C(c1ccsc1)CC(=O)N2 (stereo not drawn)	-4.2	-1.21	0.336	·
Cc1ccc(N2C(=S)N=C(Nc3ccccc3C)C23CCOC(C)(C)C3)cc1 (stereo not drawn)	-4.7	·	24.2*	4.8
O=C(NC(=S)N1CCN(c2ccc(C(F)(F)F)cc2[N+](=O)[O-])CC1)c1cccs1	-0.9	·	64.4*	-0.3
Cc1cc(=O)oc2cc(OCC(=O)NCc3ccccn3)ccc12	-4.1	·	0.558	-2.4
SMILES	PKD1 inh	ROMK primary	Cl transport mod	Rad51 HR inh
COc1ccc(NC2=NCC(Cc3ccc(Br)cc3)S2)cc1 (stereo not drawn)	-2.3	-1.1	·	2.7
CC1(c2nnc(-c3cccc(Cl)c3)o2)CC(c2ccccc2F)=NO1 (stereo not drawn)	·	·	·	-5.0
COc1ccc(-n2cc(-c3ccccc3)[nH]c2=S)cc1	-4.1	·	17.6*	1.1
CSc1ccc(N/N=C(/C#N)S(=O)(=O)C(C)(C)C)cc1	-6.6	-3.21*	-4.62*	5.7
C=CCn1c(O)c(N=NC(=O)OC(C)(C)C)c2ccccc21	-3.6	·	17.4*	1.7
COc1ccc(OC)c(NC(=O)C(=O)NNC(=O)COc2ccc(Br)cc2C)c1	-4.2	1.61*	91*	-0.2
O=C(C1=C(O)/C(=C/c2ccc(O)cc2)CCC1)C(F)(F)F	-5.6	0.596	-1.29	4.9
CCCCn1c(=S)[nH]c2c(oc3ccc(Cl)cc32)c1=O	1.2	4.81*	·	0.8
CC(C)Cn1c(=O)c2ccccc2c2ccccc2c1=O	-2.8	·	1.31	-1.2
COc1ccc(S(=O)(=O)NC2CC(C)(C)NC(C)(C)C2)cc1C(C)C	·	·	·	-21.4
